Bioassay records deposited in PubChem by The Scripps Research Institute Molecular Screening Center.
NPY-Y1 PAM-ag: potentiators or agonists of human neuropeptide Y receptor Y1; P25929; NPY-Y1 expressing cells, potentiator/agonist activation; activation, % at 3.6 µM; 220,000 tested, 0.37% active; AID 1304; in the data active = activation above about 33%, passing the limit was not always enough;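 note: cells stimulated with NPY at EC10 then isoproterenol at EC100; 0% = low agonist plus stimulus and 100% = saturating agonist plus stimulus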
Target sequence (P25929 whole entry, looked up): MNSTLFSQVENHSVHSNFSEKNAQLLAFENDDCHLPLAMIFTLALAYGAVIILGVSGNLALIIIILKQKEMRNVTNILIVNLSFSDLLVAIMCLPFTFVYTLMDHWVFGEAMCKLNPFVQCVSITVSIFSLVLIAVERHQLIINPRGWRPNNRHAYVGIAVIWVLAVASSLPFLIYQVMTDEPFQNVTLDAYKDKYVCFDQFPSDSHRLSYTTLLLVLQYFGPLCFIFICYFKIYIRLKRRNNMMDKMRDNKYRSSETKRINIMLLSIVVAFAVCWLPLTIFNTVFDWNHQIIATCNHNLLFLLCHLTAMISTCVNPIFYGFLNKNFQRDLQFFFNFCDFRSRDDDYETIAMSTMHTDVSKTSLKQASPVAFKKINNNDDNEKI
NPY Y1 blocker: antagonists of human neuropeptide Y receptor Y1. P25929. HEK293-CNG Y1 cells, membrane potential fluorescence; NPY at EC95, then isoproterenol. inhibition, % at 3.6 µM. 200,000 tested, 1% active. AID 1040;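 active = inhibition above the campaign mean inhibition of all tested compounds plus 3 SD, cut at about 20% in these data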;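 note: 0% = DMSO wells given NPY plus isoproterenol and 100% = isoproterenol alone without NPY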
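material = HEK293 cells with Y1 receptor plus CNG channel | also added = NPY 25 nM then isoproterenol 1 µM plus Ro 20-1724 25 µM | schedule = dye 3 h, compound 60 min room temperature, stimulation 45 min | measured by = membrane potential fluorescence | benchmarks = high control isoproterenol alone, low control NPY with isoproterenol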
S1P4 agonist: agonists of human S1P4 receptor. AID 1509. 220,000 tested, 0.35% active. S1P4-expressing cell line, agonist reporter assay. activation, % at 4.98 µM. O95977; in the data active = activation above about 11%;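 note: 0% = DMSO vehicle and 100% = reference agonist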
NPY-Y2 antag: NPY-Y2 (human) receptor antagonism | P49146 | NPY-Y2 expressing cells, antagonist mode | inhibition, % at 2.7 µM | 140,000 tested, 0.99% active | AID 793; in the data active = inhibition above about 17%;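 note: 0% = vehicle with agonist challenge and 100% = reference antagonist with challenge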
NPY-Y2 PAM-ag: human NPY-Y2 potentiation or agonism, primary screen. P49146. cells expressing NPY-Y2, potentiator/agonist read-out. activation, % at 3.6 µM. 220,000 tested, 0.45% active; in the data active = activation above about 27%;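 note: cells stimulated with NPY near EC25 plus isoproterenol at EC100; 0% = vehicle plus submaximal agonist and 100% = vehicle plus saturating agonist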
S1P4 antagonist: blocks the human S1P4 receptor; O95977; S1P4-expressing cells, antagonist mode, reporter read-out; inhibition, % at 4.98 µM; 220,000 tested, 0.26% active; AID 1510; in the data active = inhibition above about 29%;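 note: 0% = wells stimulated with agonist and 100% = vehicle wells without agonist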
The depositor's hits bear a star; . = no result shown. Only some compounds are listed: those with a hit (about 2.4% of all), similar ones and a draw of the others.

SMILES | NPY-Y1 PAM-ag | NPY Y1 blocker | S1P4 agonist | NPY-Y2 antag | NPY-Y2 PAM-ag | S1P4 antagonist
CCOC(=O)c1c(C)c2c(n1C)CCC/C2=N\O | -45 | 39* | -1 | 32* | -16 | -1
Cc1ccc(-c2nnn(CC(=O)N(c3ccc4c(c3)OCCO4)C(C(=O)NCC3CCCO3)c3ccc(F)cc3)n2)o1 (configuration not stated) | 15 | -5 | 1 | . | 8 | -15
COCCN(C(=S)Nc1c(C)cccc1C)C(C)c1ccco1 (configuration not stated) | 7 | . | 0 | . | 6 | 0
COc1ccc(C(C)(C)C)cc1NC(=O)c1cc(S(=O)(=O)N(C)C)ccc1N1CCCC1 | 0 | 25* | -2 | 22* | 4 | -6
CC1CC(C)CN(C(=O)c2ccc3c(c2NCCO)C(=O)c2ccccc2C3=O)C1 (configuration not stated) | 55* | -18 | -1 | -9 | 49* | -9
CN(C)C(=O)C1C2NC(=S)N(c3ccccc3)C1(C)Oc1ccccc12 (configuration not stated) | 2 | -1 | -2 | . | 1 | 3
CCCc1ccc(OCc2ccccc2)c2c(=O)cc(C(=O)OCC)oc12 | 2 | . | 2 | . | 7 | -5
Cc1ccc(C(=O)O)cc1NC(=O)CCc1ccccc1 | -19 | 0 | 1 | . | 2 | 0
CC(C)NCC(O)COC1C2CC3CC(C2)CC1C3 (configuration not stated) | 48* | -9 | 3 | . | 32* | -12
COc1cc2c(cc1OC)-c1cc(N3CCCc4ccccc43)nc(=O)n1CC2 | -40 | 123* | 3 | 136* | -10 | -18
CCCCOc1ccc(Br)cc1/C(C)=N/NC1=NCCN1 | -60 | 50* | 2 | 50* | -15 | -10
CCN1C(=O)C(CC(=O)Nc2ccc(F)cc2)N(CCCN2CCN(c3ccc(F)cc3)CC2)C1=S (configuration not stated) | 33 | -13 | 2 | . | 18 | -4
CC1CC(=O)C2=C(C1)Nc1ccccc1SC2c1ccc(F)cc1 (configuration not stated) | 34 | -4 | 0 | -1 | 12 | -5
Cc1ccc[n+](-c2nc([O-])sc2C=O)c1 | -18 | -3 | 81* | . | 15 | -3
Cc1cccc(NC(=S)N(CCN(C)C)Cc2cccs2)c1 | -6 | 0 | -2 | . | -8 | -2
N#Cc1nc(-c2ccc(Cl)cc2)oc1NCc1ccco1 | 11 | 3 | -1 | 2 | 11 | 6
CC(COC(=O)c1ccccc1)(COC(=O)c1ccccc1)/[N+]([O-])=C/c1ccccc1 | -14 | 21* | -1 | 18* | -10 | -8
Cc1cccc(Nc2sc(C(=O)c3cc4cc(Cl)ccc4o3)c(N)c2C#N)c1 | 16 | . | 0 | . | -3 | -1
CC(C)C(NC(=O)c1ccc(C(C)(C)C)cc1)C(=O)Nc1cccc(S(N)(=O)=O)c1 (configuration not stated) | 43* | -6 | 1 | . | 37* | -15
CCN(CC)C(=O)/C=C/c1ccc(OC)c(S(=O)(=O)N2CCCCC2)c1 | 2 | 3 | 0 | . | -3 | -28
COc1ccc(-c2cc(-c3ccccc3O)[nH]n2)cc1 | 17 | 11 | 2 | 2 | -11 | 8
COc1ccc(-c2csc(NC(=O)c3ccccc3NS(=O)(=O)c3ccc(F)c(F)c3)n2)cc1 | 70* | 3 | -4 | . | 94* | 4
COC(=O)C(Cc1ccc(O)cc1)NC(=O)C12CC3CC(CC(C3)C1)C2 (configuration not stated) | 51* | -9 | -2 | . | 63* | 5
CN(C)S(=O)(=O)c1cccc(NC(=S)N(CCC#N)Cc2cccnc2)c1 | 2 | 5 | 1 | . | -14 | 1
N=c1c2c(-c3ccccc3)c(-c3ccccc3)n(Cc3ccccc3)c2ncn1CCCn1ccnc1 | -40 | 92* | 2 | 49* | 17 | -5
SMILES | NPY-Y1 PAM-ag | NPY Y1 blocker | S1P4 agonist | NPY-Y2 antag | NPY-Y2 PAM-ag | S1P4 antagonist
CNC(=S)N(CCc1c(C)[nH]c2ccc(C)cc12)Cc1cccs1 | 43* | -9 | 3 | . | 31* | -7
Cc1cc2c(OCC(O)CN3CCCCC3)cccc2[nH]1 (configuration not stated) | 110* | -14 | 2 | . | 101* | -3
C/C(=N\NC(=O)c1ccc([N+](=O)[O-])cc1Cl)c1ccccc1 | 7 | 2 | 0 | . | -8 | -18
COc1ccccc1-c1ccc(SCc2ccc(C)cc2)nn1 | -25 | 21* | 1 | . | -22 | -4
COC(=O)c1cc2c(ccn2-c2ccc(F)cc2)n1Cc1cccc(OC)c1 | 7 | 1 | -1 | 6 | 17 | -8
COC(=O)CNC(c1ccccc1)c1cc(Br)ccc1NC(=O)CNC(=O)OCc1ccccc1 (configuration not stated) | 1 | 25* | 0 | 29* | -5 | -7
c1ccc(-c2nc(-n3nc4ccccc4n3)nc3ccccc23)cc1 | -18 | -2 | -1 | 27* | -30 | 0
Cc1cc2c(OCC(O)CNC3CCCCC3)cccc2[nH]1 (configuration not stated) | 110* | -11 | 0 | . | 103* | -17
O=C(CC1C(=O)NCCN1C(=O)Nc1ccc(C(F)(F)F)cc1)Nc1ccc(F)cc1 (configuration not stated) | 69* | . | 0 | . | 41* | 7
O=C(Nc1cccc([N+](=O)[O-])c1)Nc1cccs1 | 10 | -2 | -1 | . | 13 | -1
N#CC(=NCc1cccnc1)C1=C(O)c2ccccc2C1=O | 1 | . | -1 | . | 11 | 4
Nc1nc(-c2ccccc2)c(N=Nc2cccc3ccccc23)s1 | 111* | -29 | 1 | -13 | 97* | 13
CCN1C(=O)C2(C(C(=O)c3cc4ccccc4o3)=C(O)C(=O)N2CCCN2CCOCC2)c2ccccc21 (configuration not stated) | 0 | . | -2 | . | 1 | 4
O=C1c2ccccc2C(=O)N1CCCCCc1nc(-c2ccccc2)no1 | -19 | 22* | 1 | 12 | -5 | 11
O=C(c1cccc2nc3ccccc3nc12)N1CCOCC1 | -7 | . | -1 | . | 1 | 14
COc1cc2c(cc1OC)-c1cc(Nc3ccccc3)nc(=O)n1CC2 | -22 | . | 1 | . | -53 | 11
CC(=O)Oc1ccc(C(c2ccc(OC(C)=O)cc2)c2ccccn2)cc1 | -125 | 102* | 3 | 108* | -28 | 20
C=CCNC(=S)N/N=C(\C)c1ccccn1 | -11 | 2 | -5 | 1 | -7 | 16
O=c1c2ccccc2nc(-c2ccco2)n1Cc1ccccc1 | -2 | 2 | -2 | 4 | 6 | -7
CCCCCC(=O)Nc1nc(C)c(-c2csc(Nc3ccccc3OC)n2)s1 | 13 | 14 | -1 | -1 | 12 | -28
CSCCC(NC(N)=O)C(=O)Nc1ccc(F)c(Cl)c1 (configuration not stated) | 7 | . | -1 | . | -17 | -15
